Experimental data taken from ChEMBL document CHEMBL1177807, “Structure-based optimization of potent PDK1 inhibitors” (Bioorg Med Chem Lett, 2010).
The source made the active and inactive calls. The calls are words filed in the database; no cut-off is given here.

Experiments:
[1] = target: Cyclin-dependent kinase 2 (Homo sapiens, UniProt P24941); experiment: Inhibition of CDK2
[2] = target: T1, 3-phosphoinositide-dependent protein kinase 1 (Homo sapiens, UniProt O15530); experiment: (§1) Inhibition of PDK1
T1 sequence (O15530 whole entry): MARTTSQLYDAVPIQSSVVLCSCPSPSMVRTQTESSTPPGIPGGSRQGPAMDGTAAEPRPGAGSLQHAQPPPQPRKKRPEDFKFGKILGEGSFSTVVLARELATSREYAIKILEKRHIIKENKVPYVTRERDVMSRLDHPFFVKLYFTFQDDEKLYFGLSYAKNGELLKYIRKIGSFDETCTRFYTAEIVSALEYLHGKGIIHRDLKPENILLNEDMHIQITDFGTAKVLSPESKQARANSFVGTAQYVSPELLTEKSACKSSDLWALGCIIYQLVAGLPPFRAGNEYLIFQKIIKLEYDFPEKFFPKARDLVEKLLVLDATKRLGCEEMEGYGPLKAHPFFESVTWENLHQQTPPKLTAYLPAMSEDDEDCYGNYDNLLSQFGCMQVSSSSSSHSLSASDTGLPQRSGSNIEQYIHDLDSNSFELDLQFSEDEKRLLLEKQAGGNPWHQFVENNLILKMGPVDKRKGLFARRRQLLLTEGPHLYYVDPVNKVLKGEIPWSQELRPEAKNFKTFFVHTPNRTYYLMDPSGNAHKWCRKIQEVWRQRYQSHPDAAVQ

[3] = tested on: A2780; experiment: Cytotoxicity against human A2780 cells after 72 hrs by Cell titer-glo assay; assay type: functional
Procedure, shortened: (§2)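 A2780 cells were grown in RPMI-1640 and MCF7 cells in MEM, each with heat-inactivated 10% fetal calf serum. Cells were seeded at 2500–5000 cells/well, treated with compound after 24 h, and incubated 72 h at 37 °C under 5% CO₂. Lysed-well ATP content, read by thermostable firefly luciferase, measured viable cells. IC₅₀ came from percent growth versus untreated control.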

[4] = tested on: MCF7; experiment: Cytotoxicity against human MCF7 cells after 72 hrs by Cell titer-glo assay; assay type: functional; procedure, shortened: as §2
[5] = target: T2, Aurora kinase A (Homo sapiens) (UniProt O14965); experiment: Inhibition of aurora A at 40 nM
T2 sequence (whole entry): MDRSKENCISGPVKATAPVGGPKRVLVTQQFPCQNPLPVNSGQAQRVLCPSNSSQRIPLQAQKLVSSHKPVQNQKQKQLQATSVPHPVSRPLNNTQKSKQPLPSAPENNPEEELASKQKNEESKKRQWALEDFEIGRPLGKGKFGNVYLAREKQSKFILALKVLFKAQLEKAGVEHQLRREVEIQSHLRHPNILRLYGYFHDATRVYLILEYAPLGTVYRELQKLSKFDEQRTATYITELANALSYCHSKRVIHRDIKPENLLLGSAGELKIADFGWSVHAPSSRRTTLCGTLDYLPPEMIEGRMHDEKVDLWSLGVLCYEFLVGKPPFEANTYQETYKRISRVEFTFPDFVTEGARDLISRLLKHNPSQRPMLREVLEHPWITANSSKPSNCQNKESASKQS

[6] = target: Aurora kinase B (Homo sapiens) (UniProt Q96GD4); experiment: Inhibition of aurora B at 100 nM
[7] = target: T3, 3-phosphoinositide-dependent protein kinase 1 (Homo sapiens) (UniProt O15530); experiment: as §1
T3 sequence (whole entry): T1 sequence (O15530 whole entry)

Sequence of Aurora kinase B (Homo sapiens) (Q96GD4 whole entry): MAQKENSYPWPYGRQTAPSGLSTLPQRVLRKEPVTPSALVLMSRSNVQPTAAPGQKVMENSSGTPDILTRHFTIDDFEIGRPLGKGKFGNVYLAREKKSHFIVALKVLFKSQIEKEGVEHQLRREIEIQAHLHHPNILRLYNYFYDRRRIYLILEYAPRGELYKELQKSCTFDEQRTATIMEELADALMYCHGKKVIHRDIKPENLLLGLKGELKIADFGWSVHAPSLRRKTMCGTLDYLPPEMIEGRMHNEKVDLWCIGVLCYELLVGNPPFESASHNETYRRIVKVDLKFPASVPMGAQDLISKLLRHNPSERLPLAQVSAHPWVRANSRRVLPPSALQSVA

SMILES | IC50 [1] | IC50 [2] | inhibition [5] | inhibition [6] | IC50 [7] | Activity [3] | Activity [4]
Cc1cc(CNC(=O)c2nn(CCCN)c3c2CCc2cnc(Nc4cccc(CC(=O)N(C)C)c4)nc2-3)ccn1 [NERVIANO] | 0.5 µM | 0.085 µM | Active | Active |  | 5.9 µM | >10 µM
NC(=O)c1nn(CC2CCNCC2)c2c1CCc1cnc(Nc3ccccc3)nc1-2 | 0.012 µM |  |  |  |  | 0.51 µM | 1.36 µM
Cc1cc(CNC(=O)c2nn(C)c3c2CCc2cnc(Nc4ccc(N5CCN(C)CC5)cc4)nc2-3)ccn1 | 0.319 µM |  |  |  | 0.713 µM | 0.17 µM | 4.91 µM

These reach a lower IC50 [1]. Values come first.

IC50 [1] | IC50 [2] | inhibition [5] | inhibition [6] | IC50 [7] | SMILES | Activity [3] | Activity [4]
0.01 µM | 2.74 µM |  |  |  | NC(=O)Cn1nc(C(N)=O)c2c1-c1nc(Nc3ccccc3)ncc1CC2 | 2.71 µM | 6 µM
0.001 µM | 0.036 µM |  |  |  | NCCCn1nc(C(N)=O)c2c1-c1nc(Nc3ccccc3)ncc1CC2 | 0.12 µM | 0.14 µM
